Data taken from ChEMBL document CHEMBL1147097, “Trioxaquines are new antimalarial agents active on all erythrocytic forms, including gametocytes” (Antimicrob Agents Chemother, 2007).
Active and inactive are the calls of the source.

Key:
Plasmodium falciparum [1] = experiment: Antimalarial activity against chloroquine-resistant Plasmodium falciparum W2 gametocytes (stage 2 & 3); assay type: functional, organism-based
Outline: (§1)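 W2 gametocyte cultures treated with 50 mM N-acetyl-D-glucosamine for 3 or 5 days to remove asexual forms. Young (7-day) or old (13-day) cultures exposed to drug dilutions for 48 h. Giemsa thin films made and gametocytes counted per 6,000–10,000 erythrocytes. Mean of three independent experiments.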

Plasmodium falciparum [2] = experiment: Antimalarial activity against chloroquine-resistant Plasmodium falciparum W2 asexual […]; assay type: functional, organism-based
Plasmodium falciparum [3] = experiment: Antimalarial activity against chloroquine-resistant Plasmodium falciparum W2 gametocytes (stage 4 & 5); assay type: functional, organism-based; outline: as §1
[4] = test system: Plasmodium vinckei petteri; experiment: Antimalarial activity against Plasmodium vinckei petteri infected intraperitoneally dosed Swiss Albino mice (Mus musculus); assay type: functional
Outline: (§2)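 Four-day suppressive test: groups of five female Swiss albino mice infected i.p. on day 0 with 2 × 10^7 parasitized red cells, then dosed once daily for 4 days (i.p., p.o. or s.c.; DMSO vehicle, chloroquine in 0.9% NaCl). Parasitemia read on day 4 vs untreated controls; ED50/ED90 as % growth inhibition; CD50/CD90 = cure (no parasites at 60 days).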

[5] = test system: Plasmodium vinckei petteri; experiment: Antimalarial activity against Plasmodium vinckei petteri infected mice (Mus musculus) at 13 mg/kg/day, peroral administered 4 days after infection for 4 days; assay type: functional, organism-based
Outline: (§3)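 Established-infection test: mice infected with 10^6 P. vinckei petteri on day 0 and left untreated until day 4. Then dosed p.o. by gavage once daily in DMSO for 4 days (days 4–7). Thin blood smears taken daily before and after treatment, with follow-up for recrudescence to 60 days.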

Mus musculus [6] = experiment: Mortality rate in Plasmodium vinckei petteri infected mice (Mus musculus) at 50 mg/kg, subcutaneously; assay type: functional, organism-based; set-up: dose 50 mg/kg
Outline: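 Subacute toxicity: P. vinckei petteri-infected mice dosed on four consecutive days (day 0–3) at 10, 25 or 50 mg/kg/day p.o., i.p. or s.c. Five mice per dose and route.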

[7] = Ratio of LD50 for Swiss mice (Mus musculus) to ED50 for Plasmodium vinckei petteri infected mice (Mus musculus); assay type: functional
Outline: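 Therapeutic index: LD50 (healthy Swiss mice, observed 60 days) divided by ED50 from the 4-day P. vinckei petteri suppressive test.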

Plasmodium falciparum [8] = experiment: Antimalarial activity against chloroquine-resistant Plasmodium falciparum FcM29; assay type: functional, organism-based
Outline: (§4)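 Asexual P. falciparum grown in culture at 37°C under 5% CO2 and exposed to drug dilutions for 48 h. Growth inhibition measured by radioactive micromethod. IC50 read graphically from concentration vs % growth inhibition; mean of at least three independent experiments.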

Plasmodium falciparum [9] = experiment: Antimalarial activity against chloroquine-resistant Plasmodium falciparum FcB1; assay type: functional, organism-based; outline: as §4
Plasmodium falciparum [10] = experiment: Growth inhibition after 6 hrs in chloroquine-resistant Plasmodium falciparum FcB1; assay type: functional, organism-based; settings: FcB1, 6 h
Outline: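 Plasmion-synchronized FcB1 parasites plated at ring stage and exposed to drug during successive 6-h windows of the erythrocytic cycle (one plate per period). Artemisinin tested at 7, 14, 28 nM; chloroquine at 120, 163, 232 nM; trioxaquine at 11.5, 23, 46 nM. Dilutions prepared daily.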

[11] = test system: Plasmodium vinckei petteri; experiment: Antimalarial activity against Plasmodium vinckei petteri infected orally dosed Swiss Albino mice (Mus musculus); assay type: functional; settings: for ED50 / ED90: Plasmodium vinckei, po; outline: as §2
[12] = Cytotoxicity against human HCT cells assessed as [3H]thymidine incorporation; assay type: cell-based
Outline: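 HCT human colorectal tumour cells grown with 10% fetal calf serum and harvested with 0.05% trypsin-EDTA. Plated at 15 × 10^3 cells/well with drug dilutions.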

[13] = test system: Plasmodium vinckei petteri; experiment: Antimalarial activity against Plasmodium vinckei petteri infected subcutaneously dosed Swiss Albino mice (Mus musculus); assay type: functional; settings: for ED50 / ED90: Plasmodium vinckei, sc; outline: as §2
Plasmodium falciparum [14] = experiment: Antimalarial activity against chloroquine-sensitive Plasmodium falciparum Nigeria; assay type: functional, organism-based, Nigerian; outline: as §4
[15] = Ratio of IC50 for HCT cells to IC50 for Plasmodium falciparum; assay type: functional
[16] = test system: Plasmodium yoelii nigeriensis; experiment: Antimalarial activity against Plasmodium yoelii nigeriensis infected mice (Mus musculus) by oral dose; assay type: functional; settings: for ED50 / ED90: Plasmodium yoelii, po
Outline: (§5)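 Four-day suppressive test with P. yoelii nigeriensis: infected mice given drug once daily for four consecutive days p.o. or s.c. (DMSO vehicle, chloroquine in 0.9% NaCl). Parasitemia compared with untreated controls. Cure was defined as no parasites detected after 60 days, with CD50 taken as the dose curing 50% of mice.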

Mus musculus [17] = experiment: Toxicity against intraperitoneally dosed Swiss mouse; assay type: organism-based; settings: in vivo, ip
Outline: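 Acute toxicity: noninfected Swiss mice (two to five per dose) given a single i.p. injection. LD50 is the dose killing 50% of mice within 60 days.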

[18] = test system: Plasmodium yoelii nigeriensis; experiment: Antimalarial activity against Plasmodium yoelii nigeriensis infected subcutaneously dosed mice (Mus musculus); assay type: functional; settings: for ED50 / ED90: Plasmodium yoelii, sc; outline: as §5
Plasmodium falciparum [19] = experiment: Antimalarial activity against chloroquine-sensitive Plasmodium falciparum F32; assay type: functional, organism-based; outline: as §4
[20] = test system: Plasmodium vinckei petteri; experiment: Antimalarial activity against Plasmodium vinckei petteri infected mice (Mus musculus) at 5 mg/kg/day, peroral administered 4 days after infection for 4 days; assay type: functional, organism-based; outline: as §3
[21] = Plasmodium vinckei, ip, read-out: ED50
[22] = Plasmodium vinckei, ip, read-out: ED90

## COc1cc(NC(C)CCCNC2CCC3(CC2)OO[C@@]2(C)CCC(C(C)C)=C[C@H]2O3)c2ncccc2c1 (some centres not stated)
Plasmodium falciparum [1]
  IC50: 57 nM
Plasmodium falciparum [2]
  IC50: 43 nM
Plasmodium falciparum [3]
  IC50: 46 nM

## CO[C@H]1O[C@@H]2O[C@@]3(C)CC[C@H]4[C@H](C)CC[C@@H]([C@H]1C)[C@@]24OO3
[4]; [21]
  ED50: 0.3 mg/kg/day
[4]; [22]
  ED90: 0.7 mg/kg/day

## CC(C)C1=C[C@H]2OC3(CCC(NCCNc4ccnc5cc(Cl)ccc45)CC3)OO[C@@]2(C)CC1 (some centres not stated)
[5]
  Activity: Active
Mus musculus [6]
  Activity: inactive
[7]
  Ratio LD50/ED50: 100

## CC(C)C1=C[C@H]2OC3(CCC(NCCNc4ccnc5cc(Cl)ccc45)CC3)OO[C@@]2(C)CC1 (stereo in doubt; form 1)
Plasmodium falciparum [8]
  IC50: 29 nM
Plasmodium falciparum [9]
  IC50: 49 nM

## CC(C)C1=C[C@H]2OC3(CCC(NCCNc4ccnc5cc(Cl)ccc45)CC3)OO[C@@]2(C)CC1 (stereo in doubt; form 2)
Plasmodium falciparum [8]
  IC50: 32 nM
Plasmodium falciparum [9]
  IC50: 48 nM

## CC(C)C1=C[C@H]2OC3(CCC(NCCNc4ccnc5cc(Cl)ccc45)CC3)OO[C@@]2(C)CC1 (stereo in doubt; form 3)
Plasmodium falciparum [8]
  IC50: 23 nM
Plasmodium falciparum [9]
  IC50: 47 nM

## CC(C)C1=C[C@H]2OC3(CCC(NCCNc4ccnc5cc(Cl)ccc45)CC3)OO[C@@]2(C)CC1 (stereo in doubt; form 4)
Plasmodium falciparum [8]
  IC50: 19 nM
Plasmodium falciparum [9]
  IC50: 43 nM

## CC(C)C1=C[C@H]2OC3(CCC(NCCNc4ccnc5cc(Cl)ccc45)CC3)OO[C@@]2(C)CC1.O=C(O)CC(O)(CC(=O)O)C(=O)O (stereo in doubt; form 5)
Plasmodium falciparum [10]
  IC50: 18 nM
[11]
  CD50: >25 mg/kg/day
  CD90: >25 mg/kg/day
  ED50: 17 mg/kg/day
  ED90: 23 mg/kg/day
Plasmodium falciparum [1]
  IC50: 69 nM
Plasmodium falciparum [2]
  IC50: 28 nM
[12]
  IC50: 3000 nM
[13]
  CD50: >10 mg/kg/day
  CD90: >10 mg/kg/day
  ED50: 2.8 mg/kg/day
  ED90: 8 mg/kg/day
Plasmodium falciparum [14]
  IC50: 23 nM
Plasmodium falciparum [3]
  IC50: 67 nM
[15]
  Ratio IC50: 130
[16]
  CD50: 22 mg/kg/day
  CD90: 24 mg/kg/day
  ED50: 15 mg/kg/day
  ED90: 23 mg/kg/day
Mus musculus [17]
  LD50: 70 mg/kg/day
[18]
  CD50: 3 mg/kg/day
  CD90: 12 mg/kg/day
  ED50: 2 mg/kg/day
  ED90: 5 mg/kg/day
[4]
  CD50: 12 mg/kg/day
  CD90: >20 mg/kg/day
Plasmodium falciparum [9]
  IC50: 5 nM

## CC(C)C1=C[C@H]2OC3(CCC(NCCNc4ccnc5cc(Cl)ccc45)CC3)OO[C@@]2(C)CC1 (stereo in doubt; form 5)
[7]
  Ratio LD50/ED50: 23

## CC(C)C1=C[C@H]2OC3(CCC(NCCNc4ccnc5cc(Cl)ccc45)CC3)OO[C@@]2(C)CC1 (stereo in doubt; form 6) [TRIOXAQUINE 3]
Plasmodium falciparum [8]
  IC50: 18 nM
Plasmodium falciparum [14]
  IC50: 18 nM
Plasmodium falciparum [19]
  IC50: 18 nM
Plasmodium falciparum [9]
  IC50: 26 nM

## CC(C)C1=C[C@H]2OC3(CCC(NCCNc4ccnc5cc(Cl)ccc45)CC3)OO[C@@]2(C)CC1 (stereo in doubt; form 7) [TRIOXAQUINE 3]
Plasmodium falciparum [8]
  IC50: 7 nM
Plasmodium falciparum [19]
  IC50: 7 nM
Plasmodium falciparum [9]
  IC50: 7 nM

## CC(C)C1=C[C@H]2OC3(CCC(NCCNc4ccnc5cc(Cl)ccc45)CC3)OO[C@@]2(C)CC1 (stereo in doubt; form 8) [TRIOXAQUINE 3]
Plasmodium falciparum [8]
  IC50: 12 nM
Plasmodium falciparum [19]
  IC50: 11 nM
Plasmodium falciparum [9]
  IC50: 8 nM

## CC(C)C1=C[C@H]2OC3(CCC(NCCNc4ccnc5cc(Cl)ccc45)CC3)OO[C@@]2(C)CC1.O=C(O)CC(O)(CC(=O)O)C(=O)O (stereo in doubt; form 9)
[4]
  ED50: 3 mg/kg/day
  ED90: 8 mg/kg/day

## CC(C)C1=C[C@H]2OC3(CCC(NCCNc4ccnc5cc(Cl)ccc45)CC3)OO[C@@]2(C)CC1.O=C(O)CC(O)(CC(=O)O)C(=O)O (stereo in doubt; form 10)
[4]
  CD50: 7 mg/kg/day
  ED50: 7 mg/kg/day
  ED90: 2.5 mg/kg/day

## C[C@@H]1CC[C@H]2[C@@H](C)C(=O)O[C@@H]3O[C@@]4(C)CC[C@@H]1[C@]32OO4 [ARTEMISININ]
Plasmodium falciparum [10]
  IC50: 15 nM
[11]
  CD50: >25 mg/kg/day
  CD90: >25 mg/kg/day
  ED50: 17 mg/kg/day
  ED90: 30 mg/kg/day
[12]
  IC50: > 35000 nM
[13]
  CD50: >10 mg/kg/day
  CD90: >10 mg/kg/day
  ED50: 3.2 mg/kg/day
  ED90: 8 mg/kg/day
Plasmodium falciparum [8]; Plasmodium falciparum, FcM29
  IC50: 8 nM
[15]
  Ratio IC50: 4370
[20]
  Activity: Active
[16]
  CD50: 75 mg/kg/day
  CD90: >100 mg/kg/day
  ED50: 16 mg/kg/day
  ED90: 27 mg/kg/day
Plasmodium falciparum [19]; Plasmodium falciparum, F32
  IC50: 6 nM
[18]
  CD50: 7 mg/kg/day
  CD90: 23 mg/kg/day
  ED50: 5 mg/kg/day
  ED90: 23 mg/kg/day
[4]; [21]
  ED50: 4 mg/kg/day
[4]; [22]
  ED90: > 5 mg/kg/day
Plasmodium falciparum [9]; Plasmodium falciparum, FcB1
  IC50: 5 nM

## C[C@H]1[C@H](OC(=O)CCC(=O)O)O[C@@H]2O[C@@]3(C)CC[C@H]4[C@H](C)CC[C@@H]1[C@@]24OO3 [ARTESUNATE]
[11]
  CD50: 19 mg/kg/day
  CD90: 28 mg/kg/day
  ED50: 2.5 mg/kg/day
  ED90: 8 mg/kg/day
Plasmodium falciparum [1]
  IC50: 72 nM
Plasmodium falciparum [2]
  IC50: 6 nM
[13]
  CD50: 2.5 mg/kg/day
  CD90: 7.5 mg/kg/day
  ED50: 0.3 mg/kg/day
  ED90: 0.8 mg/kg/day
Plasmodium falciparum [8]; Plasmodium falciparum, FcM29
  IC50: 1.6 nM
Plasmodium falciparum [3]
  IC50: 108 nM

## O=C1C(O)=C([C@H]2CC[C@H](c3ccc(Cl)cc3)CC2)C(=O)c2ccccc21 [ATOVAQUONE]
Plasmodium falciparum [1]
  IC50: 24000 nM
Plasmodium falciparum [2]
  IC50: 4.6 nM
Plasmodium falciparum [3]
  IC50: 50400 nM

## CCN(CC)CCCC(C)Nc1ccnc2cc(Cl)ccc12 (configuration not stated) [CHLOROQUINE]
[12]
  IC50: 50000 nM
[18]
  CD50: 3 mg/kg/day
  CD90: 5 mg/kg/day
  ED50: 3 mg/kg/day
  ED90: 5 mg/kg/day

## COc1cc(NC(C)CCCN)c2ncccc2c1 (configuration not stated) [PRIMAQUINE]
Plasmodium falciparum [1]
  IC50: 4580 nM
Plasmodium falciparum [2]
  IC50: 1320 nM
Plasmodium falciparum [3]
  IC50: 1540 nM
